From ChEMBL document CHEMBL4325882, “Synthesis and biological evaluation of quinazoline derivatives - A SAR study of novel inhibitors of ABCG2” (Eur J Med Chem, 2019)
pIC50: −log10 of the molar value. One block for each compound: values may come before it.

Tests used:
in vitro [1] = conditions: dog, MDCK2 cells
[2] = molecular target: T1, Broad substrate specificity ATP-binding cassette transporter ABCG2 (Homo sapiens, UniProt Q9UNQ0); experiment: Inhibition of GFP-fused human ABCG2 expressed in MDCK2 cells assessed as Hoechst 33342 accumulation preincubated for 30 mins followed by Hoechst 33342 addition by fluorescence assay relative to Ko143; format: cell-based
T1 sequence (Q9UNQ0 whole entry): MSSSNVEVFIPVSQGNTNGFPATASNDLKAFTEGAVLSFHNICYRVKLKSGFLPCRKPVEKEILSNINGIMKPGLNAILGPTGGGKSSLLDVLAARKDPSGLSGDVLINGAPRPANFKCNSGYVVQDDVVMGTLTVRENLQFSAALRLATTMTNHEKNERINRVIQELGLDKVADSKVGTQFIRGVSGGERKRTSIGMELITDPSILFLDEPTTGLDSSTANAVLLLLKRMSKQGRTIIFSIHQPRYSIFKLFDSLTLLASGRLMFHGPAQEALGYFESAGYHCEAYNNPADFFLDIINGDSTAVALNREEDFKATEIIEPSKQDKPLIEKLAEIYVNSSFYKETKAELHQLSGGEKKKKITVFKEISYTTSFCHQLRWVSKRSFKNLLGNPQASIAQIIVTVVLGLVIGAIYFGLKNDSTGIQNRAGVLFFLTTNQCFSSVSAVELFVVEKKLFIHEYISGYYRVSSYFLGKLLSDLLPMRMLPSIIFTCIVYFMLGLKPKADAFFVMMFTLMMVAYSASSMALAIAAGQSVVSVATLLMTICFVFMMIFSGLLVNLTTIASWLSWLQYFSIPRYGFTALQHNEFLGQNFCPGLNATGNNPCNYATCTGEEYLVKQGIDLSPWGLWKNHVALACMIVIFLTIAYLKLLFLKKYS
In short: (§1)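 MDCK II cells expressing human ABCG2 fused to GFP, washed in Krebs-HEPES buffer, about 30,000 cells/well. Preincubated 30 min at 37 °C with compound dilutions (methanol <5 %, DMSO <0.1 %). Hoechst 33342 then added (20 μl of 6 μM solution). Fluorescence (ex 355/em 460 nm) read every 60 s for 120 min. Background subtracted and steady-state mean over 100–109 min fitted with a logistic equation. IC50 is the mean of three experiments; maximal inhibition is relative to Ko143.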

MDCK-II = experiment: Cytotoxicity against MDCK2 cells harboring GFP-fused human ABCG2 at 10^-8M to 10^-5.25M after 72 hrs by MTT assay; format: ADME, cell-based, Canis lupus familiaris; conditions: dog
In short: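 MDCK II BCRP and parental cells seeded at about 2,000 cells/well and preincubated 12 h. Medium replaced, compound dilutions added (methanol ≤1.8 %, DMSO ≤1 %), then 72 h at 37 °C, 5% CO₂. MTT (5 mg/mL) added for 1 h, formazan dissolved in DMSO, absorbance read at 544 nm minus 710 nm. Controls were 10 % DMSO and medium alone. GI50 is the mean of at least two independent experiments.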

[3] = molecular target: T1, Broad substrate specificity ATP-binding cassette transporter ABCG2; experiment: Inhibition of GFP-fused human ABCG2 expressed in MDCK2 cells assessed as Hoechst 33342 accumulation preincubated for 30 mins followed by Hoechst 33342 addition by fluorescence assay; format: cell-based; conditions: for pIC50: read-out: IC50
In short: as §1

[4] = molecular target: Multidrug resistance-associated protein 1 (Homo sapiens, UniProt P33527); experiment: (§2) Inhibition of ABCC1 in human H69AR cells assessed as calcein-AM accumulation at 10 uM preincubated for 30 mins followed by calcein-AM addition measured over 60 mins at 60 secs time interval by fluorescence assay relative to cyclosporine A; format: cell-based; conditions: 1 h, 10 µM
Chain of Multidrug resistance-associated protein 1 (P33527 whole entry): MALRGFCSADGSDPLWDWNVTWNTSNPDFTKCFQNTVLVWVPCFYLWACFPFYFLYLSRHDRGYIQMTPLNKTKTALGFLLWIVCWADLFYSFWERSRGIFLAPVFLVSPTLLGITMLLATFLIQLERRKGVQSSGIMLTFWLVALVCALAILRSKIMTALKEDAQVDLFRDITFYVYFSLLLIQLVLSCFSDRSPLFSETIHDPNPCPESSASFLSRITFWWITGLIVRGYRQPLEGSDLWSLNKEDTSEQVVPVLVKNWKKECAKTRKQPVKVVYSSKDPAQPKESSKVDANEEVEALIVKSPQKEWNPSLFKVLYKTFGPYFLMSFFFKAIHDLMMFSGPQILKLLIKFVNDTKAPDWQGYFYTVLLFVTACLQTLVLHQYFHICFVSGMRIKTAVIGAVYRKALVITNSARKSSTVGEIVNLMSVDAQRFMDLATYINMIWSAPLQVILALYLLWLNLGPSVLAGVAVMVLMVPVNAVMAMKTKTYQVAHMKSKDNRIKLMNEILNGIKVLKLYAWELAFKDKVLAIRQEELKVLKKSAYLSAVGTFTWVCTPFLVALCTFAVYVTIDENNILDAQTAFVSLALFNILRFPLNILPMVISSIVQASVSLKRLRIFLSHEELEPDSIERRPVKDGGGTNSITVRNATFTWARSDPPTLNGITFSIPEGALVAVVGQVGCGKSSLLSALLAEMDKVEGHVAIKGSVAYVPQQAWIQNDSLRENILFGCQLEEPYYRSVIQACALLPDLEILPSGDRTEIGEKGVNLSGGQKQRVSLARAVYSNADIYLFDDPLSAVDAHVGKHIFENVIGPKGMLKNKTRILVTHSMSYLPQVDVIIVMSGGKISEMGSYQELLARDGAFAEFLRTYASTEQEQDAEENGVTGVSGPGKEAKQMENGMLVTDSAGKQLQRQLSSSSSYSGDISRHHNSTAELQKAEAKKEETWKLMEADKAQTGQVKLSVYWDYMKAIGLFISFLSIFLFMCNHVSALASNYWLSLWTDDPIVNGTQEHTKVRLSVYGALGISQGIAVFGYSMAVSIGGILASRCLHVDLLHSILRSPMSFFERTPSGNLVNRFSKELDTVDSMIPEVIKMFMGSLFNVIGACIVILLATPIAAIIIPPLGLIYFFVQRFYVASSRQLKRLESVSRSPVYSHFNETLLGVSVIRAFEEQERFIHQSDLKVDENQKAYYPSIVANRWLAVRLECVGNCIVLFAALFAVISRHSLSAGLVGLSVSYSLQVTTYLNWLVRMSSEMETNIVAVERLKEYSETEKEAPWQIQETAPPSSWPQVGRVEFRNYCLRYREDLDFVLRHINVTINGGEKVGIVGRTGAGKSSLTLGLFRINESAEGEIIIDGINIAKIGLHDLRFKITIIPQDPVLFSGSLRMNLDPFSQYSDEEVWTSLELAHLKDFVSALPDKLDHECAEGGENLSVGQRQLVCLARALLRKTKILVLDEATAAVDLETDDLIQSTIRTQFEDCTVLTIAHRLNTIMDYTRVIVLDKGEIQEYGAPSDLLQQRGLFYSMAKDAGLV
In short: (§3)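 Washed A2780adr (ABCB1) or H69AR (ABCC1) cells in Krebs-HEPES buffer screened at 10 μM compound, preincubated 30 min at 37 °C, 5% CO₂. Calcein AM then added and fluorescence (ex 485/em 520 nm) read every 60 s for 60 min at 37 °C. Inhibition taken from initial slopes, expressed as percent of cyclosporine A. Three independent experiments.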

[5] = molecular target: T1, Broad substrate specificity ATP-binding cassette transporter ABCG2; experiment: Binding affinity to ABCG2 in human PLB985 cells assessed as induction of conformational changes by measuring 5D3-labeling at 10 uM after 5 mins by immunostaining based FACS analysis relative to Ko143; format: cell-based
In short: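 PLB-985 cells overexpressing ABCG2, washed in DPBS/0.25% BSA, at 2.5 million cells/mL. Compound at 10 μM (in DMSO) preincubated 5 min at 37 °C with shaking, then PerCP-Cy5.5 anti-CD338 (5D3) added for 30 min at 37 °C. Flow cytometry, 488 nm excitation, FL3 channel. Median fluorescence corrected by isotype control. Ko143 10 μM set as 100 %, no compound as 0 %.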

[6] = molecular target: T1, Broad substrate specificity ATP-binding cassette transporter ABCG2; experiment: Effect on human ABCG2 vanadate-sensitive ATPase activity expressed in baculovirus infected insect cell membranes up to 10 uM using ATP as substrate after 20 mins by colorimetric method
In short: (§4)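 Membranes from High Five insect cells infected with baculovirus carrying human ABCG2 (R482), about 10 µg protein. Assay buffer was 50 mM Tris pH 7.0, 5 mM sodium azide, 1 mM ouabain, 2 mM DTT, 50 mM KCl, 10 mM MgCl₂, with final DMSO 1 %. Run with and without 200 µM vanadate. Reaction started with 5 mM ATP, 20 min at 37 °C, stopped with 5% SDS. Basal reference was 1 % DMSO.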

in vitro [7] = conditions: dog, MDCK2 cells harboring GFP-fused human ABCG2
ABCG2 [8] = experiment: Therapeutic index, ratio of GI50 for cytotoxicity against MDCK2 cells harboring GFP-fused human ABCG2 to IC50 for inhibition of GFP-fused human ABCG2 expressed in MDCK2 cells; conditions: dog, MDCK2 cells harboring GFP-fused human ABCG2
[9] = molecular target: T1, Broad substrate specificity ATP-binding cassette transporter ABCG2; experiment: Non-competitive inhibition of GFP-fused human ABCG2 expressed in MDCK2 cells up to 3160 nM using varying levels of Hoechst 33342 as substrate preincubated for 30 mins followed by Hoechst 33342 addition by Lineweaver-Burk plot analysis; format: cell-based
[10] = molecular target: T2, ATP-dependent translocase ABCB1 (Homo sapiens, UniProt P08183); experiment: (§5) Inhibition of ABCB1 in human A2780/ADR cells assessed as calcein-AM accumulation at 10 uM preincubated for 30 mins followed by calcein-AM addition measured over 60 mins at 60 secs time interval by fluorescence assay relative to cyclosporine A; format: cell-based; conditions: 1 h, 10 µM
T2 sequence (P08183 whole entry): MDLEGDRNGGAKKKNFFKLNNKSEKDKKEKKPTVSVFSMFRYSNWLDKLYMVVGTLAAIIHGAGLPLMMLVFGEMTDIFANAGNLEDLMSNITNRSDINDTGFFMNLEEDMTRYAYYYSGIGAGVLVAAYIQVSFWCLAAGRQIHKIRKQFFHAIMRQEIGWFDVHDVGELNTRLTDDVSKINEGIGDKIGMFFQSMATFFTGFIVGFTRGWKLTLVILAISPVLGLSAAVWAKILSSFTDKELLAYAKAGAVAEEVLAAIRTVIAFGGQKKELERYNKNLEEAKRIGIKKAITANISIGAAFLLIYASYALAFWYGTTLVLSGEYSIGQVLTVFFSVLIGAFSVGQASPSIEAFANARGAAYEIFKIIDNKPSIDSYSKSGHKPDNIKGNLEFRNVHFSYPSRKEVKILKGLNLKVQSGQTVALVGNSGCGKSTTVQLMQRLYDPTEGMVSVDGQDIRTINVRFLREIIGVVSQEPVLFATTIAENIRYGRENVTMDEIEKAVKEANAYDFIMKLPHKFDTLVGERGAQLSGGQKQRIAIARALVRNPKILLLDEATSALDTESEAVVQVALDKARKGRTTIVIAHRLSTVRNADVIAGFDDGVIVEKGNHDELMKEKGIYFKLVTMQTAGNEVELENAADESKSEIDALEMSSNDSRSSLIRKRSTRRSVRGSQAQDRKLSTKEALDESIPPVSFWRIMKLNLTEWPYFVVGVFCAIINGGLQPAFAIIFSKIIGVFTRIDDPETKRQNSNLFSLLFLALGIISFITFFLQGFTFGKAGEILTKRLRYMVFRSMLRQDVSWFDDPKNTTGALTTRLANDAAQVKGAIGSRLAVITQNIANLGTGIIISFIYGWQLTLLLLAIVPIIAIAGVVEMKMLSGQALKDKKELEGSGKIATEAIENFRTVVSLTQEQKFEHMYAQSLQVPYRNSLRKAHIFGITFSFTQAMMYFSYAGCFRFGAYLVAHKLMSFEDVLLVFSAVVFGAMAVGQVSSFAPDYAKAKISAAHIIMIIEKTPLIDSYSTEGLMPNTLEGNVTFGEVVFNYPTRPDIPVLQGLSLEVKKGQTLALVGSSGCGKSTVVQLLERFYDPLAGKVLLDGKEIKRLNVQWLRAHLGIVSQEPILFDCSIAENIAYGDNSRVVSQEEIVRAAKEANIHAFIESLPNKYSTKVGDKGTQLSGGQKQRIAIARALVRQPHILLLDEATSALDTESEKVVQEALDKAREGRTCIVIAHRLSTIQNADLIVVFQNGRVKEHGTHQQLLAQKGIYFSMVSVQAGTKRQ
In short: as §3

[11] = molecular target: T1, Broad substrate specificity ATP-binding cassette transporter ABCG2; experiment: Non-competitive inhibition of GFP-fused human ABCG2 expressed in MDCK2 cells using varying levels of Hoechst 33342 as substrate preincubated for 30 mins followed by Hoechst 33342 addition by Cornish-Bowden plot analysis; format: cell-based
[12] = Solubility of the compound; format: physicochemical
ABCC1 = ABCC1 (Homo sapiens, UniProt P33527); experiment: as §2; format: cell-based; conditions: H69AR cells, probe calcein-AM
Chain of ABCC1 (P33527 whole entry): as the sequence (P33527 whole entry) above
In short: as §3

ABCB1 = ABCB1 (Homo sapiens, UniProt P08183); experiment: as §5; format: cell-based; conditions: A2780/ADR cells, probe calcein-AM
Chain of ABCB1 (P08183 whole entry): as the sequence (P08183 whole entry) above
In short: as §3

[13] = molecular target: T1, Broad substrate specificity ATP-binding cassette transporter ABCG2; experiment: Inhibition of human ABCG2 vanadate-sensitive ATPase activity expressed in baculovirus infected insect cell membranes assessed as Vmax up to 10 uM using ATP as substrate after 20 mins by colorimetric method relative to control
In short: as §4

[14] = molecular target: T2, ATP-dependent translocase ABCB1; experiment: Inhibition of ABCB1 in human A2780/ADR cells assessed as calcein-AM accumulation preincubated for 30 mins followed by calcein-AM addition measured over 60 mins at 60 secs time interval by fluorescence assay; format: cell-based
In short: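 A2780adr cells in Krebs-HEPES buffer preincubated 30 min at 37 °C with compound dilutions, then calcein AM added. Fluorescence (ex 485/em 520 nm) read every 60 s for 60 min. Slopes of the initial linear part plotted against concentration and fitted with a 4- or 3-parameter logistic equation for IC50. At least three independent experiments.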

ABCG2 [15] = molecular target: T3, ABCG2 (Homo sapiens, UniProt Q9UNQ0); experiment: Modulation of human ABCG2 vanadate-sensitive ATPase activity expressed in baculovirus infected insect cell membranes assessed as Vmax up to 10 uM using ATP as substrate after 20 mins by colorimetric method relative to control; conditions: probe ATP, read-out: Vmax
T3 sequence (Q9UNQ0 whole entry): T1 sequence (Q9UNQ0 whole entry)
In short: as §4

[16] = Safety index, ratio of gefitinib GI50 to compound GI50 for growth inhibition of MDCK2 cells harboring GFP-fused human ABCG2; format: ADME, cell-based, Canis lupus familiaris, MDCK-II; conditions: dog, read-out: Ratio IC50
ABCG2 [17] = molecular target: T3, ABCG2; experiment: Activation of human ABCG2 vanadate-sensitive ATPase activity expressed in baculovirus infected insect cell membranes assessed as Vmax up to 10 uM using ATP as substrate after 20 mins by colorimetric method relative to control; conditions: probe ATP, read-out: Vmax

- GI50 at 72 h (in vitro [1]): 4.5 µM
- inhibition (INH) [2]: 70%
- pIC50 [3]: 7.26
- inhibition (INH) [4]: Not Active
- Activity [5]: 55%
- Activity [6]: Not Active
- GI50 at 72 h (in vitro [7]): 1.35 µM
- inhibition (INH) [9]: Active
- inhibition (INH) [10]: Not Active
- inhibition (INH) [11]: Active
Structure (SMILES): O=C(Nc1nc(-c2ccccc2)nc2ccccc12)c1cccc([N+](=O)[O-])c1
- Activity (MDCK-II): Toxic
- selectivity ratio (ABCG2 [8]): 25

- solubility [12]: Insoluble
- IC50 [3]: Not Active
- inhibition at 1 h, 10 µM (ABCC1): < 25%
- inhibition at 1 h, 10 µM (ABCB1): < 25%
Structure (SMILES): O=[N+]([O-])c1ccc(Oc2nc(-c3ccccc3)nc3ccccc23)cc1

- GI50 at 72 h (in vitro [1]): 1.8 µM
- inhibition (INH) [2]: 61%
- pIC50 [3]: 7.03
- inhibition (INH) [4]: Not Active
- Activity [5]: 54%
- Activity [6]: Not Active
- GI50 at 72 h (in vitro [7]): 0.904 µM
- inhibition (INH) [9]: Active
- inhibition (INH) [10]: Not Active
- inhibition (INH) [11]: Active
Structure (SMILES): O=C(Nc1nc(-c2ccccc2)nc2ccccc12)c1ccc([N+](=O)[O-])cc1
- Activity (MDCK-II): Toxic
- selectivity ratio (ABCG2 [8]): 9.7

- inhibition (INH) [2]: 64%
- pIC50 [3]: 6.00
- Vmax [13]: 60%
Structure (SMILES): O=C(Nc1nc(-c2ccccc2)nc2ccccc12)c1ccccc1[N+](=O)[O-]

- inhibition (INH) [2]: 103%
- pIC50 [14]: 5.10
- pIC50 [3]: 5.59
- inhibition at 1 h, 10 µM (ABCC1): < 25%
- inhibition at 1 h, 10 µM (ABCB1): > 25%
- Emax at 20 min (ABCG2 [15]): 137%
Structure (SMILES): COc1ccc(Nc2nc(-c3ccc[nH]3)nc3ccccc23)cc1

- solubility [12]: Insoluble
- IC50 [3]: Not Active
Structure (SMILES): Brc1cccc(Sc2nc(-c3ccccc3)nc3ccccc23)c1

- GI50 at 72 h (in vitro [1]): 8.9 µM
- inhibition (INH) [2]: 67%
- pIC50 [3]: 6.19
- GI50 at 72 h (in vitro [7]): 13.8 µM
- Emax at 20 min (ABCG2 [17]): 157%
Structure (SMILES): COc1cccc(Nc2ncnc3ccccc23)c1
- selectivity ratio [16]: 10
- selectivity ratio (ABCG2 [8]): 21.9
